In the library only some 2.1% were active in any assay of this set; here they are far more common.
CDK5 p35 inh: CDK5/p35 (human) kinase inhibition; 330,000 tested, 0.01% active; Q00535+Q15078; inhibition, % at 10 µM; Recombinant CDK5/p35, ADP-Glo luminescence, 60 min; AID 488839;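 active = highest replicate inhibition of at least 50% and at least 75% of replicates reaching 50%; inconclusive = only one of the two criteria met; inactive = both criteria failed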
PKA-R2B activ: PKA-R2B complex activation | P22694+P31323 | PKA-R2B holoenzyme dissociation, Cy5-IP20 fluorescence polarization; R2B truncated from residue 108, S112A mutant; 0% DMSO only, 100% 113 µM cGMP | activation, % at 11.4 µM | 340,000 tested, 0.079% active | AID 504700;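 active = activation above a cutoff set at the mean over all compounds plus 3 SD, cut at about 18% in these data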;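 note: higher means more holoenzyme dissociation and a rise in polarization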
PKA-R1A act: PKA-R1A complex activation | PKA-R1A dissociation, Cy5-IP20 fluorescence polarization; scaled: DMSO 0%, 113 µM cGMP 100% | activation, % at 11.4 µM | 340,000 tested, 0.083% active | AID 504707;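 active = percent activation above the mean of all tested compounds plus 3 SD, cut at about 19% in these data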;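 note: higher means more PKAc released from R1A so a rise in polarization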
SR-BI DiI-HDL act: activators of SR-BI mediated HDL lipid uptake. activation, % at 12.5 µM. 320,000 tested, 0.096% active. CHO ldlA[mSR-BI] cells, DiI-HDL uptake fluorescence, 3 h; 100 = double the neutral-control signal;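 active = mean replicate activation of at least 60% and every replicate at or above 60%; inconclusive = mean or all-replicate condition met, but not both; inactive = mean below 60% and not all replicates reaching 60%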
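System: LDL receptor-deficient CHO ldlA cells overexpressing murine SR-BI | Timing: 3 h uptake period with compound, 37 °C | Medium: HEPES-buffered (25 mM, pH 7.4) F12 plus 0.5% BSA | Dosing: Single-point compound dose | Signal: Bottom-read fluorescence, 550/595 nm | Read-out: Retained DiI signal reflecting DiI-HDL uptake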
dFosB activator: enhances mouse delta FosB homodimer DNA binding; P13346; purified delta FosB, TAMRA-CDK5 oligo fluorescence polarization; percent of positive-control signal above neutral wells; activation, % at 25 µM; 340,000 tested, 0.99% active;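 active = mean activation above about 17%, with every replicate also reaching it, limit read from the data, passing the limit was not always enough; inconclusive = only one of the two conditions met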
SR-BI DiI inh: mouse SR-BI HDL lipid transfer inhibition. inhibition, % at 12.5 µM. 320,000 tested, 0.96% active. ldlA[mSR-BI] CHO cells, DiI-HDL uptake fluorescence, 3 h. AID 488896;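 active = mean replicate inhibition of at least 70% and a set share of replicates each scoring 70 or more; inconclusive = meets just one of the two criteria; inactive = fails both criteria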
Target sequence (Q61009 whole entry, looked up): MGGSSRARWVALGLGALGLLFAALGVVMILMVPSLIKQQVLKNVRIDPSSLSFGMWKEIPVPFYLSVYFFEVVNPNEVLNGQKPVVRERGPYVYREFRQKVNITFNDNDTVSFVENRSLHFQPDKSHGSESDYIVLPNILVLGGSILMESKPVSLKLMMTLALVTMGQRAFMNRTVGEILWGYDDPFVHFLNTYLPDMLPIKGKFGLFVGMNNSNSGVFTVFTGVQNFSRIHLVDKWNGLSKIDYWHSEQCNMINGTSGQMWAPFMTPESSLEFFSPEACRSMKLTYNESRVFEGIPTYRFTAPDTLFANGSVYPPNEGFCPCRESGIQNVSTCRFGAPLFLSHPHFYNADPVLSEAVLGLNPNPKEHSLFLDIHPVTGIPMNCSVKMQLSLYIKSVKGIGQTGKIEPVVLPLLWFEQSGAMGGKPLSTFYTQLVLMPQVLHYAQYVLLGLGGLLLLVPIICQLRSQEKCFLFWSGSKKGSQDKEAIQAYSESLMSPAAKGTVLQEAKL
Each line names hits and unclear results; the compound was inactive in the other large screens.

Cc1ccc(-n2c(COc3c(C)cccc3C)nnc2SCC(=O)Nc2nccs2)cc1	dFosB activator 21
COc1ccc2c(c1)-c1nc(NC(=O)c3cccs3)sc1CC2	SR-BI DiI inh 78.6
Oc1ccc(C2=NN(c3ccccc3)C(c3ccc(F)cc3)C2)cc1 (stereo not drawn)	none
COc1cccc(NC(=O)N(C)C[C@H]2OCc3cnnn3CCCC(=O)N([C@H](C)CO)C[C@@H]2C)c1	none (no result: CDK5 p35 inh, SR-BI DiI-HDL act, dFosB activator, SR-BI DiI inh)
CCOC(=O)c1[nH]c2ccc(OC)cc2c1NC(=S)N1CCN(c2ccc(F)cc2)CC1	none
Cc1c(C)n(CCN(C)C)c2ccc(C(=O)OCCN(C)C)cc12	dFosB activator 20
COc1ccc(-c2csc(Nc3ccccc3)n2)cc1	SR-BI DiI inh 73
Cc1ccc(C(=O)COC(=O)CNC(=O)c2ccc(N3C(=O)c4ccccc4C3=O)cc2)cc1C	none
Cc1ccc(-n2c(C)cc(C3N=C(N)Nc4nc5ccccc5n43)c2C)c(C)c1 (stereo not drawn)	dFosB activator 65
O=C(NS(=O)(=O)N1CCOCC1)C1=C(N2CCCC2)COC1=O	none
CN1/C(=C\C=C2/SC(=S)NC2=O)C(C)(C)c2ccccc21	dFosB activator 70
CC(OC(=O)C1=COCCO1)C(=O)Nc1ncc(Cl)cc1Cl (stereo not drawn)	none
COc1ccc(C(=O)Nc2ccc(NS(=O)(=O)c3ccccc3)cc2)cc1OC	SR-BI DiI inh 74.4
Nc1nc(SCC(=O)NCc2ccccc2Cl)[nH]c(=O)c1NC(=O)c1ccccc1F	none
O=C(Nc1ccc(N2CCCC2)c(Cl)c1)c1ccc(Br)o1	dFosB activator 42.6
CCCCNc1nc2c(c(=O)[nH]c(=O)n2C)n1CCCc1ccccc1	none (no result: CDK5 p35 inh, SR-BI DiI-HDL act, dFosB activator, SR-BI DiI inh)
Cc1cccc(NC(=O)NNC(=O)c2ccc3ccccc3c2O)c1	none
Cc1c(C)n(C)c2ccc(C(=O)Nc3cccc4ccccc34)cc12	SR-BI DiI inh 81
COc1ccc(C(=O)Nc2ccc(NC(=O)c3ccco3)c(Cl)c2)cc1OC	SR-BI DiI inh 74.6
O=C(Nc1cccc(O)c1)c1cccc(C(=O)Nc2cccc(O)c2)c1	none
COc1ccc(C2/C=C\CN(S(=O)(=O)c3ccc(C)cc3)[C@H](Cc3ccccc3)C(=O)N2Cc2ccc(F)cc2)cc1 (stereo partly drawn)	none
Cc1ccccc1-c1cc(C(=O)NCc2cccc(C(F)(F)F)c2)n(CC2CC(c3cccnc3)=NO2)n1 (stereo not drawn)	none
CN(C)/C=C1\C(=O)N(c2ccc(Cl)c(Cl)c2)CS1(=O)=O	none
CN(c1ccc(C(=O)N2CCN(Cc3ccccc3)CC2)cc1)S(=O)(=O)c1ccc(Cl)cc1	SR-BI DiI inh 79
O=C(Nc1ccc(Cl)c(Cl)c1)Nc1ccc(Br)cc1F	none
CCOC(=O)C1CCCN(C(=O)c2cc3c(OC)c(OC)c(OC)cc3[nH]2)C1 (stereo not drawn)	none
COc1ccc(C(=O)NCC(=O)N/N=C/C=C/c2ccccc2)cc1OC	SR-BI DiI inh 83.0
COc1cccc(C(=O)OCC(=O)Nc2ccc(N3CCOCC3)cc2)c1	none
CCOc1c(Br)cc(Br)cc1/C=C1\SC(N)=NC1=O	dFosB activator 25
CCc1cccc(C)c1NC(=O)COC(=O)c1cc([N+](=O)[O-])ccc1N1CCOCC1	SR-BI DiI inh 72
O=C(NNC1=C(C(=O)C(F)(F)F)CCC1)c1ccccc1Cl	none
O=S(=O)(c1cccc(Br)c1)N1CCN(CCc2ccccc2)CC1	none
Nc1[nH]n(-c2ccccc2)c(=O)c1N=Nc1ccccc1[N+](=O)[O-]	none
COc1ccc(NS(=O)(=O)c2cccc(C(=O)N/N=C/c3ccccc3OC)c2)cc1	SR-BI DiI inh 82.3
COc1cc(OC)cc(-c2c(-c3cccs3)c3cc(-c4ccc(OC)c(OC)c4)ccc3n2C)c1	SR-BI DiI inh 79
CCn1c(SCC(=O)NCc2cccs2)nnc1-c1cccs1	none
COc1ccc(Br)cc1C(=O)Nc1ccc(N2CCCC2)cc1	SR-BI DiI inh 78
CCC1Oc2ccc(C)cc2N(CC(=O)NC2CCCCC2)C1=O (stereo not drawn)	SR-BI DiI inh 88.6
COc1cc(OC)cc(C(=O)Nc2cccc(N3CCCC3)c2)c1	SR-BI DiI inh 87
COc1cccc(Nc2nc(-c3ccc4c(c3)OCCO4)cs2)c1	SR-BI DiI inh 91
CC(C)Oc1ccc(C(=O)Nc2ccc(NC(=O)c3ccco3)c(Cl)c2)cc1	SR-BI DiI inh 78.7 (no result: SR-BI DiI-HDL act)
OCCCNc1cc(-c2ccnc(Nc3cccc(Cl)c3)n2)ccn1	CDK5 p35 inh 58, SR-BI DiI inh 82
CCC(=O)c1ccc(OCC(=O)OCC(=O)Nc2ccc3c(c2)OCCO3)cc1	none
Cc1ccc(C(=O)N/C(=C\c2ccc(-c3cccc([N+](=O)[O-])c3)o2)C(=O)NCCCN2CCOCC2)cc1	SR-BI DiI inh 78 (no result: CDK5 p35 inh)
COc1ccccc1N=C1NC(=O)/C(=C/c2ccc(N(C)C)cc2)S1	none
Cc1ccc(C(=O)Nc2ccccc2N2CCCCC2)cc1[N+](=O)[O-]	none
O=C(Nc1ccc(Cl)c(Cl)c1)N1CCSCC1	SR-BI DiI-HDL act 319.7
O=C(CN1C(=O)NC2(CCOc3ccccc32)C1=O)N1CCCCC1 (stereo not drawn)	none
Cc1ccc(C(=O)Nc2ccc(Nc3ccccc3)cc2)cc1C	SR-BI DiI inh 99.4
CCc1cc(=O)n2[nH]c(-c3ccccc3)c(-c3ccccc3)c2n1	none
CN(C)CCCN(C(=O)c1nc2ccccc2s1)c1nc2ccc(F)cc2s1	none
CC(C)(C)NC(=O)CC1C[C@H](C(=O)N2CCOCC2)[C@@]2(C)c3[nH]c4ccccc4c3CCN2C1=O (stereo partly drawn)	SR-BI DiI inh 77
Fc1ccc(-[n+]2nc(Nc3ccccc3)sc2-c2c3ccccc3cc3ccccc23)cc1	dFosB activator 31
CCN(CC)CCCNC(=O)c1cc2c(-c3cccc(OC)c3)nn(C)c2s1	none
O=C(CNC(=O)c1ccccc1Br)N/N=C/c1cc(Br)ccc1O	dFosB activator 32
CC(C)(C)C1CCC2(CC1)C(Nc1cccc(C(F)(F)F)c1)=NC(=S)N2CC#N (stereo not drawn)	SR-BI DiI-HDL act 152
COc1cccc(Nc2nc(-c3cccs3)nc3ccccc23)c1	none
CCOc1ccc(CCNC(=O)CN2CCN(Cc3ccccc3C)C2=O)cc1OCC	SR-BI DiI inh 79
O=C(NNC1=C(C(=O)C(F)(F)F)CCC1)c1ccccc1O	SR-BI DiI inh 150
CNc1ccc(C(=O)N2CCN(S(=O)(=O)c3ccc4c(c3)OCCCO4)CC2)cc1[N+](=O)[O-]	none
O=[N+]([O-])c1ccc2c(c1)C(=NO)c1cc(F)ccc1-2	none
Cc1sc2nc(CN3CCCC3)nc(N3CCN(S(=O)(=O)c4ccccc4)CC3)c2c1C	dFosB activator 42

Screens from PubChem BioAssay.
